STAT1 blocker: STAT1 signaling inhibition | NIH 3T3 STAT1-luciferase reporter, IFN-gamma, luminescence | 200,000 tested, 0.35% active | inhibition, % at 5.5 µM;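 active means inhibition above a set limit, the mean inhibition across all tested compounds plus 3 SD, cut at about 34% in these data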
APP 5'UTR act: activates APP 5'UTR luciferase reporter; SH-SY5Y APP 5'UTR luciferase reporter, luminescence; zero percent = DMSO vehicle wells; activation, % at 2 µM; 190,000 tested, 1% active;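 active means activation above a set limit, based on mean plus 3 SD of controls, cut at about 140% in these data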
STAT3 inh-1: reduces IL-6 driven STAT3 reporter signal; inhibition, % at 5.5 µM; 190,000 tested, 0.89% active; AID 862; U3A cells, IL-6 STAT3-luciferase reporter, luminescence; host cell line lacks STAT1;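 active means inhibition above the mean inhibition across all screened compounds plus 3 SD, cut at about 44% in these data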
STAT3 activator: STAT3 signaling activation; activation (% of control), % at 5.6 µM; AID 871; 190,000 tested, 0.91% active; U3A cells, IL-6 STAT3-luciferase reporter, luminescence; 100% = signal with IL-6 EC80 alone;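 active means activation above the screen-wide mean of compound activation plus 3 SD, cut at about 130% in these data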
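Test system: STAT3-luciferase reporter U3A cells; Detection: reporter luminescence signal; Times: 1 h compound pre-exposure, 6 h IL-6 stimulation, 37 °C; Benchmarks: IL-6-only high control; Also added: IL-6 stimulus at 33 ng/mL final.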
NF-kB expr up: raises NF-kB expression in human neuronal cells. NF-kB reporter expression; hits give high values. fold change at 12.5 µM. AID 1239. 190,000 tested, 1.6% active; in the data active means fold change above about 3.3
STAT1 act: activators of IFN-gamma induced STAT1 signaling; NIH 3T3 STAT1-luciferase reporter, luminescence; 100% = IFN-gamma alone, no compound; activation (% of control), % at 5.5 µM; 200,000 tested, 2.6% active;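 active means activation above the screen-wide mean activation plus 3 SD, cut at about 130% in these data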
STAT3 inh-2: confirmation of STAT3 signaling inhibitors | U3A cells, IL-6 STAT3 luciferase reporter, luminescence; cell line lacks STAT1 | AID 1265 | 1,200 tested, 45% active | inhibition, % at 5.7 µM | shares compounds with STAT3 inh-1;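 active means inhibition above the hit cutoff computed for the primary STAT3 screen, cut at about 44% in these data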
NFkB inh 2: counter-screen for STAT3 inhibitors: NF-kappaB inhibition. shares compounds with STAT3 inh-1. HEK293T NF-kB luciferase reporter, TNF-alpha induced. inhibition, % at 5.7 µM. 1,200 tested, 36% active;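 active means inhibition above the mean of solvent-only control wells plus 3 SD, cutoff set per campaign, cut at about 13% in these data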
STAT1 inh STAT3c: inhibits STAT1, counter-screen to STAT3 inhibitors; 1,200 tested, 27% active; AID 1317; NIH 3T3 STAT1-luciferase reporter, IFN-gamma induced, luminescence; inhibition, % at 5.7 µM; shares compounds with STAT3 inh-1;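 active means inhibition above the mean plus 3 SD of solvent-only control wells, limit set per screening run, cut at about 16% in these data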
Large screens that a line does not name were inactive (follow-up assays come after a bar, where shown). Shown are actives, neighbours in structure and some others; about 5.1% of the full set was active somewhere.

COc1ccc(N(Cc2cc(=O)[nH]c3ccccc23)C(=O)c2ccco2)cc1	none
O=C(O/N=C(\c1ccccc1)c1ccncc1)c1ccccc1Cl	none
CC1(C)CC(=O)C(C(=O)Cc2ccccc2[N+](=O)[O-])C(=O)C1	none
CC(C)c1ccc(C(C(=O)NC2CCCCC2)N(C(=O)c2ccccn2)c2cccnc2)cc1 (centres undefined)	none
Cc1nc(CSc2ccc(Cl)cc2)cc(NCc2ccccc2)n1	none
CCCCc1ccc(NC(=O)c2cnccn2)cc1	APP 5'UTR act 174.2, STAT3 inh-1 62.5, NF-kB expr up 5.75 | STAT3 inh-2 inactive | NFkB inh 2 inactive | STAT1 inh STAT3c inactive
O=[N+]([O-])c1ccc(O)c(C=Nc2ccc3c(c2)OCCO3)c1	STAT3 inh-1 44.5 | STAT3 inh-2 inactive | NFkB inh 2 inactive | STAT1 inh STAT3c inactive
O=C(COc1cc(F)ccc1[N+](=O)[O-])NCCCc1ccccc1	none
C/C(=N/NC(=O)c1cccs1)c1ccco1	none
COc1ccccc1-n1nc(C(=O)O)c2ccccc2c1=O	none
CCOc1ccc2nc(NC(=O)c3ccoc3C)sc2c1	APP 5'UTR act 167.7, STAT3 inh-1 78.6, NF-kB expr up 3.51 | STAT3 inh-2 46.8 | NFkB inh 2 13.6 | STAT1 inh STAT3c inactive
O=C(CSC(=S)N1CCCCC1)c1ccccc1	APP 5'UTR act 242.0, STAT3 inh-1 65.0, NF-kB expr up 3.3 | STAT3 inh-2 inactive | NFkB inh 2 inactive | STAT1 inh STAT3c inactive
Cc1n[nH]c(=O)nc1N/N=C/c1ccc(O)c([N+](=O)[O-])c1	none
COc1ccc(CCN2C(=O)C3C4CC(C5C(C(=O)O)=NOC45)C3C2=O)cc1OC (centres undefined)	none
CCOC(=O)c1ccc2nc(NC(=O)c3ccco3)sc2c1	APP 5'UTR act 276.8, STAT3 inh-1 54.3, NF-kB expr up 4.63 | STAT3 inh-2 inactive | NFkB inh 2 inactive | STAT1 inh STAT3c inactive
COc1ccc(C(=O)Nc2ccc3c(c2)OCCO3)cc1	APP 5'UTR act 155.6, STAT3 inh-1 65.9, NF-kB expr up 6.04 | STAT3 inh-2 inactive | NFkB inh 2 inactive | STAT1 inh STAT3c inactive
Cc1cccc(/C=N\NC(=O)c2ccccc2-n2cccc2)c1	none
O=C(NC(Cc1c[nH]c2ccccc12)C(=O)O)c1ccccc1 (centres undefined)	none
O=C(Nc1ccc(Cc2ccncc2)cc1)c1ccc(S(=O)(=O)N2CCOCC2)cc1	STAT3 inh-1 70.4 | STAT3 inh-2 56.7 | NFkB inh 2 inactive | STAT1 inh STAT3c inactive
O=C(O)CCC(=O)Nc1ccc(OCC(=O)O)cc1	none (no result: APP 5'UTR act)
O=C(CSc1ccc2ccccc2c1)Nc1ccncc1	STAT3 inh-1 50 | STAT3 inh-2 45 | NFkB inh 2 inactive | STAT1 inh STAT3c inactive
O=C(NC1CC1)c1cc2c(s1)-c1ccccc1OC2	STAT3 inh-1 70.6 | STAT3 inh-2 63.4 | NFkB inh 2 inactive | STAT1 inh STAT3c inactive
CCOC(=O)N1CCN(C(=O)CSCC(=O)Nc2nc(-c3ccc(-c4ccccc4)cc3)cs2)CC1	STAT3 inh-1 72 | STAT3 inh-2 73 | NFkB inh 2 15 | STAT1 inh STAT3c inactive
O=C(Nc1cccnc1Cl)c1cc(-c2ccco2)on1	none
COCCN(CCOC)C(=O)c1cc2c(=O)n3ccccc3nc2s1	none
CCOc1ccc2nc3sc(C(=O)N4CCOCC4)c(N)c3cc2c1	APP 5'UTR act 220, STAT3 inh-1 56 | STAT3 inh-2 inactive | NFkB inh 2 inactive | STAT1 inh STAT3c inactive
Cc1ccc(-c2nc(NC(=O)c3nn(C)cc3[N+](=O)[O-])sc2C)cc1	STAT1 blocker 35.6, STAT3 inh-1 54.0 | STAT3 inh-2 inactive | NFkB inh 2 15.1 | STAT1 inh STAT3c inactive

Screens deposited in PubChem BioAssay by several laboratories.
